Measured values of several laboratories.
Protocols differ between the studies behind these lines. In brackets after ≈: the same amount, converted by molar mass.

| SMILES | tested on | assay | system | setting | measurement | value |
| --- | --- | --- | --- | --- | --- | --- |
| COc1ccnc(COc2ccc(NC(=O)Nc3ccc(F)cc3)cc2)c1OC | L02 | cell growth or viability, MTT | – | 72 h | IC50 | > 100 µM |
| O=C(Nc1cc(F)c(F)c(F)c1)c1ccc(F)c(S(=O)(=O)NCc2cccc(B(O)O)c2)c1 | Hepatitis B virus | viral replication, inhibitor, qPCR | HePAD38 | 6 days | EC50 | 0.92 µM |
| O=C(N[C@H](CO)[C@H](O)c1ccc([N+](=O)[O-])cc1)C(Cl)Cl | Aliivibrio fischeri | microbial growth | – | – | MIC90 | 3.9 µg/mL (≈ 12.1 µM) |
| Cc1ccc(C)n1-c1ccc(-c2nnc(-c3ccc(Br)cc3)[nH]2)cc1 | Saccharomyces cerevisiae | microbial growth, broth dilution | ATCC9763 | – | MIC | 4 µg/mL (≈ 10.2 µM) |
| Cl.NCCc1cccc(Oc2ccc(-c3noc(-c4ccc(O)cc4)n3)cc2)c1 | Clostridioides difficile | microbial growth, broth dilution | – | 48 h | MIC | 4 µg/mL |
| Cc1cccc(N(O)N=Nc2ccc(S(=O)(=O)Nc3cc(C)on3)cc2)c1 | – | ABTS scavenging | – | 300 µg/mL | inhibition | 90.2% |
| Nc1ccc(-c2nc(-c3ccc(Oc4ccccc4)cc3)no2)cc1 | Clostridioides difficile | microbial growth, broth dilution | – | 48 h | MIC | > 50 µg/mL |
| COc1c(C)cnc(COc2ccc(NC(=O)Nc3cccc(C(F)(F)F)c3)cc2)c1C | L02 | cell growth or viability, MTT | – | 72 h | IC50 | > 100 µM |
| COc1ccc(-c2ccc(-c3ccc(C(=N)N)nc3)s2)cc1Cl | SF-268 | cell growth or viability, SRB | – | – | GI50 | 1.81 µM |
| Cc1ccc(N(O)N=Nc2ccc(S(=O)(=O)Nc3cc(C)on3)cc2)cc1 | – | ABTS scavenging | – | 20 µg/mL | inhibition | 17.2% |
| O=C(O)CCc1cccc(Oc2ccc(-c3noc(-c4ccc(O)cc4)n3)cc2)c1 | Clostridioides difficile | microbial growth, broth dilution | – | 48 h | MIC | 8 µg/mL (≈ 19.9 µM) |
| O=C1O[C@H]([C@@H](O)CO)C(O)=C1O | – | ABTS scavenging | – | 60 µg/mL | inhibition | 49.9% |
| CCN(CC)CCNC(=O)c1c(C)[nH]c(/C=C2\C(=O)Nc3ccc(F)cc32)c1C | BaF3 | cell growth or viability, ATP luminescence | – | 72 h | GI50 | 1.42 µM |
